# Measured values gathered from unrelated publications.
# Matrix: plasma
SMILES,host,route,dose,notes,AUC(0-inf)
CNC(=O)c1cc(Oc2ccc(NC(=O)Nc3ccc(Cl)c(C(F)(F)F)c3)cc2)ccn1,male Sprague-Dawley rat,oral,100 mg/kg,single dose,18400 ng·h/mL
C=CC(=O)N1CCC([C@@H]2CCNc3c(C(N)=O)c(-c4ccc(Oc5ccccc5)cc4)nn32)CC1,Sprague-Dawley rat,oral,16 mg/kg,,1460 ng·h/mL
COc1nc(-c2cccc(-c3ccccc3)c2C)ccc1CNCCNC(=O)CCCCCCCCCCC(=O)N1CCN(CCNC(=O)c2cc3c(=O)n4cccc(C)c4nc3n(CCc3cccs3)c2=N)CC1,male Sprague-Dawley rat,intravenous,2 mg/kg,,1640 ng·h/mL
C[C@H]1Oc2cc(cnc2N)-c2c(nn(C)c2C#N)CN(C)C(=O)c2ccc(F)cc21,male Sprague-Dawley rat,oral,10 mg/kg,single dose,3840 ng·h/mL
CONC(=O)c1cccc2c1cc(C)n2-c1nc2c(c(NCc3ccccc3)n1)CCCN2,male Sprague-Dawley rat,oral,10 mg/kg,single dose,38.9 ng·h/mL
Cc1nc(Nc2ncc(C(=O)Nc3c(C)cccc3Cl)s2)cc(N2CCN(CCO)CC2)n1,male Sprague-Dawley rat,oral,5 mg/kg,single dose,0.199 µM·h
Cn1c(=O)c2[nH]cnc2n(C)c1=O,male Sprague-Dawley rat,intravenous,22.5 mg/kg,,59400 ng·h/mL
CCN(CC)Cc1ccc2cc(COC(=O)Nc3ccc(C(=O)NO)cc3)ccc2c1,male Sprague-Dawley rat,oral,10 mg/kg,,8730 ng·h/mL
C1=C/COCc2cc(ccc2OCCN2CCCC2)Nc2nccc(n2)-c2cccc(c2)COC/1,male Sprague-Dawley rat,oral,36 mg/kg,,3320 ng·h/mL
COc1ccc(N(Cc2csc(-c3ccccc3)n2)C(=O)CCCCCC(=O)NO)cc1,female Sprague-Dawley rat,intravenous,5 mg/kg,,30.7 ng·h/mL
COc1cc(-c2cc(C(C)=O)n3ccccc23)c(OC)cc1Cn1ccnc1,male Sprague-Dawley rat,intravenous,5 mg/kg,,4300 ng·h/mL
O=C1CCC(N2Cc3cc(C4CCN(Cc5ccccc5)CC4)ccc3C2=O)C(=O)N1 (stereo not shown),male Sprague-Dawley rat,oral,3 mg/kg,,349 ng·h/mL
CCOc1c([C@H](C)n2nc(C)c3c(N)ncnc32)cc(Cl)c(F)c1[C@@H]1CNC(=O)C1,male Sprague-Dawley rat,oral,2 mg/kg,single dose,4610 ng·h/mL
